# Sampled rows, rich in hits. Any-hit rate of the full collection: about 1.8%.
# M5 ag = human M5 muscarinic receptor agonists, primary screen, CHO-K1 cells, Fluo-8 calcium fluorescence. Muscarinic acetylcholine receptor M5 (Homo sapiens), P08912. CHO-K1 hM5 cells; 0% DMSO wells, 100% maximal acetylcholine response. activation, % at 3 µM. hit rate 0.19% among 360,000;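 active = activation above the run's mean over test compounds plus 3 SD, cut at about 23% in these data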;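 note: signal is peak over basal fluorescence ratio across the kinetic read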
# CHRM5 antagonist = human M5 muscarinic receptor antagonists, primary screen, CHO cells, Fluo-8 calcium fluorescence. CHO-hM5 cells, ACh EC80. hit rate 0.59% among 360,000. AID 624040, 2012. inhibition, % at 3 µM. Muscarinic acetylcholine receptor M5 (Homo sapiens), P08912;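 active = inhibition above a per-plate cutoff, the mean of that plate's test compounds plus 3 SD, cut at about 27% in these data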;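 note: 0% = acetylcholine EC80 with DMSO and 100% = DMSO without agonist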
# CHRM4 PAM = human M4 muscarinic receptor positive allosteric modulators, primary screen, CHO-K1 cells, Fluo-8 calcium fluorescence; Muscarinic acetylcholine receptor M4 (Homo sapiens), P08173; CHO-K1 hM4/Gqi5, ACh EC20; 0% = ACh EC20, 100% = maximal ACh; activation, % at 3 µM; hit rate 0.4% among 360,000;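 active = activation above its plate's cutoff, the mean activation of sample wells plus 3 SD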
# Target sequence (P08173 whole entry, looked up): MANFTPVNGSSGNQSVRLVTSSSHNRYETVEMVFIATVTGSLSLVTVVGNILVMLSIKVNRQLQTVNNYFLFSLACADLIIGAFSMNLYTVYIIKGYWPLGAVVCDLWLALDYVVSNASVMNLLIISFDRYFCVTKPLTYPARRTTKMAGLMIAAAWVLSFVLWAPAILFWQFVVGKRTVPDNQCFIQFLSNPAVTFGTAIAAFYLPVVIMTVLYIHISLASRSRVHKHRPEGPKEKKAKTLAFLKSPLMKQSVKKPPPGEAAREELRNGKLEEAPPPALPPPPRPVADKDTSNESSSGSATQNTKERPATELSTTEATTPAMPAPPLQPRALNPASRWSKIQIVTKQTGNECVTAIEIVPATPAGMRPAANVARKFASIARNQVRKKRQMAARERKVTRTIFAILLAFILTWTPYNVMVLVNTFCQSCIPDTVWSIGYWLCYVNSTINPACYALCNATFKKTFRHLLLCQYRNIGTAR
# M4 ag = human M4 muscarinic receptor agonists, primary screen, CHO-K1 cells, Fluo-8 calcium fluorescence; activation, % at 3 µM; CHO-K1 hM4/Gqi5; vehicle 0%, full acetylcholine response 100%; Muscarinic acetylcholine receptor M4 (Homo sapiens), P08173; hit rate 0.14% among 360,000;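 active = activation above the run mean over all test wells plus 3 SD, cut at about 32% in these data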;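 note: peak over basal fluorescence ratio per well then scaled between controls; 0% = DMSO wells and 100% = acetylcholine at EC100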
# M4 antag = human M4 muscarinic receptor antagonists, primary screen, CHO cells, Fluo-8 calcium fluorescence | inhibition, % at 3 µM | AID 624125, 2012 | hit rate 0.73% among 360,000 | CHO-hM4 cells, ACh EC80 | Muscarinic acetylcholine receptor M4 (Homo sapiens), P08173;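 active = inhibition above its plate's cutoff, the mean inhibition of sample wells plus 3 SD, cut at about 27% in these data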;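 note: 0% = acetylcholine EC80 with DMSO and 100% = DMSO without agonist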
# CHRM5 PAM = human M5 muscarinic receptor positive allosteric modulators, primary screen, CHO-K1 cells, Fluo-8 calcium fluorescence; hit rate 0.3% among 360,000; activation, % at 3 µM; CHO-K1 hM5, ACh EC20 PAM; 0% = ACh EC20, 100% = ACh EC100;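 active = activation above the run cutoff, the mean activation of all test compounds plus 3 SD, cut at about 18% in these data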
#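 system = human M5 receptor in CHO-K1 cells | reagent = EC20 acetylcholine as agonist stimulus | compound dosing = single-point, 3 µM nominal | incubation = Fluo-8 loading 80 min at 37 °C plus 30 min room temperature | detection = Fluo-8 calcium dye fluorescence, kinetic read | benchmarks = low control EC20 acetylcholine (0%), high control EC100 acetylcholine (100%)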
# * hit, by the source's call.
SMILES,M5 ag,CHRM5 antagonist,CHRM4 PAM,M4 ag,M4 antag,CHRM5 PAM
CN(C)c1ccc(/C=C/c2nc3ccccc3c(=O)n2CCO)cc1,22,13,-20,42*,9,-16
CSc1nc(N)nc2c1ncn2C1OC(CO)C(O)C1O (centres undefined),-2,33*,3,0,5,-6
NC(Cc1ccccc1)c1csc(NC(=O)Nc2ccccc2Oc2ccccc2)n1 (centres undefined),1,6,-6,11,15,-4
Cc1sc(NC(=O)c2cccs2)c(C(N)=O)c1C,0,-3,18*,1,-1,4
COCCCNC(=O)C1CCC(CNS(=O)(=O)c2ccc3c(c2)N(C(C)=O)CCO3)CC1 (centres undefined),-3,4,6,2,-9,0
Cc1cc(-n2cccn2)ccc1CN1CCN(C2CCCC2)C(CCO)C1 (centres undefined),-16,54*,-21,2,99*,-34
O=C(NNC(=O)C1CC(=O)N(Cc2ccccc2)C1)c1ccc(Br)cc1 (centres undefined),-5,29*,-1,1,0,-7
Cc1cc(C)c2c(N)c(C(=O)Nc3ccc(F)cc3)sc2n1,-4,6,27*,7,4,-4
CCc1ccc(Nc2n[n+](-c3ccccc3)c(-c3ccc(N(CC)CC)cc3)s2)cc1,19,36*,-9,42*,30*,-16
CC(=O)N(C)c1ccc(NC(=O)Nc2ccc(Cl)cc2)cc1,7,29*,-14,27,26,-29
CCCCNC(=O)NC1(C(F)(F)F)Oc2ccccc2O1,-7,-7,2,0,-6,2
Cc1ccccc1N1C(=O)c2cccc3c(N(C)CCO)ccc(c23)C1=O,18,15,-3,17,12,-7
O=C(c1ccc([N+](=O)[O-])cc1)N(Cc1ccc(Cl)cc1)N1C(=O)CCCC1=O,-1,-2,3,3,3,-3
CCC(Sc1nc(N)cc(=O)[nH]1)C(=O)Nc1cc(C)on1 (centres undefined),-2,1,26*,2,-14,13
Cn1cc(CN2CCC(n3nccc3NC(=O)CCOc3ccccc3)CC2)cn1,-4,29*,-4,1,-10,-8
Cc1ccc(C)c(-c2nnc(NC(=O)CCS(=O)(=O)c3ccc(F)cc3)o2)c1,2,-2,-1,0,2,-4
CC(O)CN(C)CC/C=C1/c2ccccc2CSc2ccccc21 (centres undefined),-8,25,-14,1,19,-22
O=C(N/N=C/C1CC2CCC1C2)c1c[nH]c2ccccc12 (centres undefined),1,-6,-1,1,-2,-2
COc1ccccc1C(=O)Oc1ccc2ccc(=O)oc2c1,-2,-5,-3,2,-11,4
O=C(c1ccc(Br)o1)N1CCN(C23CC4CC(CC(C4)C2)C3)CC1,-8,9,-15,2,31*,-7
CNC(=O)C[C@H]1C(=O)N(Cc2ccccc2)C[C@@H]1Cc1ccccc1,2,1,0,1,-12,0
NCCCCCc1cn(CC(=O)NCCCCCCCCCCC(=O)N2CCNCC2)nn1,-4,-4,23*,1,-12,4
Cc1cc2cc(CNC(=O)c3ccc(S(=O)(=O)N4CCOCC4)cc3)ccc2n1C,-2,2,-16,2,39*,-7
NNC(=O)CN1C(=O)Nc2ccc(Cl)cc2C1c1ccccc1 (centres undefined),-7,4,-16,0,45*,2
O=C(NC1CCCC1)c1nc(-c2c(F)cccc2F)oc1-c1ccccc1,-1,1,1,-1,-2,1
SMILES,M5 ag,CHRM5 antagonist,CHRM4 PAM,M4 ag,M4 antag,CHRM5 PAM
CCOC(=O)CSc1ncnc2c1sc1nc(N3CCOCC3)c3c(c12)CCCC3,0,-9,28*,0,-5,0
CCCc1cc(=O)[nH]c(SCC(=O)N(C)CC(=O)Nc2ccc(F)cc2)n1,-1,4,-3,-1,-1,0
CCN(CC)c1ccc(/C=C2/C(=O)c3ccc(C(=O)O)cc3C2=O)cc1,33*,18,-12,20,33*,-17
CCn1c(CNc2ccccc2Cl)nnc1SCCN1CCCCC1,-8,1,-19,1,33*,-7
Cc1ccc(-c2nnc(N3CCCCC3)c3ccccc23)cc1S(=O)(=O)N(C)C,0,0,3,2,-4,-4
CC1(C(=O)NNC(=O)c2cccc([N+](=O)[O-])c2)CC1Br (centres undefined),0,-6,16*,1,-16,-2
CC(C)(C)OC(=O)CC[C@@H](C(=O)NCCCCCCCCCCC(=O)N1CCN(C(=O)OC(C)(C)C)CC1)n1cc(CCCCCNC(=O)OC(C)(C)C)nn1,6,-13,14,4,-11,8
CCNC(=O)N(C)c1c(CC)nc2ccc(C(=O)Nc3cccc(OCC(=O)N(C)C)c3)cn12,2,19,-1,0,-3,-9
COc1cccc(-n2c(SCC(=O)NCc3ccco3)nnc2-c2c[nH]c3ccccc23)c1,0,3,9,0,-16,-3
Cc1cc(C)n(-c2nc3c(c(=O)[nH]c(=O)n3C)n2CC(O)COc2ccc(Cl)cc2Cl)n1 (centres undefined),-10,-2,-1,0,-11,22*
COC(=O)c1cc([N+](=O)[O-])c(C)c(C)n1,0,-1,3,-1,-6,-4
C=CCN1CN(Cc2ccco2)CNC1=S,-1,3,-3,0,18,0
COc1cc2nc(N3CCN(C(=O)c4ccco4)CC3)nc(N)c2cc1OC,2,-4,-13,9,-9,3
Cc1c(-c2ccccc2)[n+](=O)c(-c2ccc(Cl)cc2)c(C)n1[O-],-2,30*,0,16,-2,-11
Cc1c(Cl)cccc1NC(=O)CNc1cccc(C(F)(F)F)c1,-1,-6,-2,3,-16,-3
CN1CCN(NC(=O)c2cc(Br)ccc2Cl)CC1,-6,27*,-2,1,1,-13
CCc1cc(C(=O)NCC(C)(C)N2CCOCC2)sc1C,-4,-2,3,0,-3,6
COc1ccc(CCN2C(=O)C(Oc3ccccc3C)C2c2ccc3c(c2)OCO3)cc1 (centres undefined),1,13,-11,5,-1,3
CCOC(=O)C1=CN(Cc2ccco2)S(=O)(=O)N(CC)C1c1ccc(C(F)(F)F)cc1 (centres undefined),-1,1,-5,0,-8,-2
Cc1cc(C)c2c(n1)sc1c(N3CCCCC3)ncnc12,-2,0,23*,2,-9,4
